In ChEMBL document CHEMBL1155099, “Natural products in parallel synthesis: triazole libraries of nonactic acid” (2008):
Activity calls are given as the source filed them.

What was measured:
Assay type in all cases: functional, organism-based
Saccharomyces cerevisiae = assay: Antifungal activity against Saccharomyces cerevisiae at 1 mM by almar blue dye reduction assay
How it was run: (§1)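 Single-point primary screen at 1 mM using Alamar Blue dye reduction as the growth read-out.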

Bacillus cereus = assay: Antibacterial activity against Bacillus cereus at 1 mM by almar blue dye reduction assay; how it was run: as §1
Staphylococcus aureus = assay: Antibacterial activity against Staphylococcus aureus at 1 mM by almar blue dye reduction assay; how it was run: as §1
Bacillus anthracis = assay: Antibacterial activity against Bacillus anthracis at 1mM by almar blue dye reduction assay
Candida albicans = assay: Antifungal activity against Candida albicans at 1 mM by almar blue dye reduction assay; how it was run: as §1
Bacillus subtilis = assay: Antibacterial activity against Bacillus subtilis at 1 mM by almar blue dye reduction assay; how it was run: as §1
Pseudomonas aeruginosa = assay: Antibacterial activity against Pseudomonas aeruginosa at 1 mM by almar blue dye reduction assay; how it was run: as §1
Cryptococcus neoformans = assay: Antifungal activity against Cryptococcus neoformans at 1 mM by almar blue dye reduction assay; how it was run: as §1
Escherichia coli = assay: Antibacterial activity against Escherichia coli at 1 mM by almar blue dye reduction assay; how it was run: as §1

Measured: Activity

CC(C)NC(=O)[C@H](C)C1CCC(C[C@@H](C)n2cc(C#CCOC(=O)OCc3ccccc3)nn2)O1 (single isomer, unassigned)
inactive: all assays above

CC(C)CC#Cc1cn([C@H](C)C[C@@H]2CC[C@H]([C@@H](C)C(=O)N3CCCC3)O2)nn1
inactive: all assays above

Cc1cccc(NC(=O)NCC#Cc2cn([C@H](C)CC3CCC([C@@H](C)C(=O)N4CCCC4)O3)nn2)c1 (single isomer, unassigned)
inactive: all assays above

COc1ccc(OCC#Cc2cn([C@H](C)C[C@@H]3CC[C@H]([C@@H](C)C(=O)N4CCN(CC5CCCO5)CC4)O3)nn2)cc1 (some centres not stated)
inactive: all assays above

CCCNC(=O)NCC#Cc1cn([C@H](C)CC2CCC([C@@H](C)C(=O)NC(C)C)O2)nn1 (single isomer, unassigned)
inactive: all assays above

C[C@H](C[C@@H]1CC[C@H]([C@@H](C)C(=O)N2CCCC2)O1)n1cc(C#Cc2ccc(Oc3ccccc3)cc2)nn1
inactive: all assays above

C[C@H](C[C@@H]1CC[C@H]([C@@H](C)C(=O)N(C)Cc2ccccc2)O1)n1cc(C#CCOc2ccc(C(F)(F)F)cc2)nn1
inactive: all assays above

C[C@H](CC1CCC([C@@H](C)C(=O)N2CCN(CC3CCCO3)CC2)O1)n1cc(C#CCNC(=O)OCc2ccccc2)nn1 (single isomer, unassigned)
inactive: all assays above

C[C@H](C[C@@H]1CC[C@H]([C@@H](C)C(=O)N(C)Cc2ccccc2)O1)n1cc(C#Cc2ccc(C(F)(F)F)cc2)nn1
inactive: all assays above

C[C@H](C[C@@H]1CC[C@H]([C@@H](C)C(=O)N(C)Cc2ccccc2)O1)n1cc(C#Cc2ccccc2[N+](=O)[O-])nn1
inactive: all assays above

CCN(CC)C(=O)[C@H](C)[C@H]1CC[C@@H](C[C@@H](C)n2cc(C#CCC3CCCC3)nn2)O1
inactive: all assays above

CC(C)NC(=O)[C@H](C)[C@H]1CC[C@@H](C[C@@H](C)n2cc(C#CCN(C)CCc3ccccc3)nn2)O1
inactive: all assays above

CC(C)NC(=O)[C@H](C)[C@H]1CC[C@@H](C[C@@H](C)n2cc(C#CCC3CCCC3)nn2)O1
inactive: all assays above

CCC(=O)OCC#Cc1cn([C@H](C)CC2CCC([C@@H](C)C(=O)N(CC)CC)O2)nn1 (single isomer, unassigned)
inactive: all assays above

C[C@H](C[C@@H]1CC[C@H]([C@@H](C)C(=O)N2CCN(CC3CCCO3)CC2)O1)n1cc(C#CCOc2ccc(C(F)(F)F)cc2)nn1 (some centres not stated)
inactive: all assays above

CCC(=O)OCC#Cc1cn([C@H](C)CC2CCC([C@@H](C)C(=O)NC(C)C)O2)nn1 (single isomer, unassigned)
inactive: all assays above

C[C@H](C[C@@H]1CC[C@H]([C@@H](C)C(=O)N2CCN(CC3CCCO3)CC2)O1)n1cc(C#CCN2CCC(c3ccccc3)CC2)nn1 (some centres not stated)
inactive: all assays above

C[C@H](C[C@@H]1CC[C@H]([C@@H](C)C(=O)N2CCN(CC3CCCO3)CC2)O1)n1cc(C#CCOc2ccc(Br)cc2)nn1 (some centres not stated)
inactive: all assays above

COCC#Cc1cn([C@H](C)C[C@@H]2CC[C@H]([C@@H](C)C(=O)N3CCCC3)O2)nn1
inactive: all assays above

C[C@H](CC1CCC([C@@H](C)C(=O)N2CCN(CC3CCCO3)CC2)O1)n1cc(C#CCOC(=O)OCc2ccccc2)nn1 (single isomer, unassigned)
inactive: all assays above

C[C@H](C[C@@H]1CC[C@H]([C@@H](C)C(=O)N2CCCC2)O1)n1cc(C#CCOc2ccc(Br)cc2)nn1
inactive: all assays above

C[C@H](C[C@@H]1CC[C@H]([C@@H](C)C(=O)N2CCN(CC3CCCO3)CC2)O1)n1cc(C#CCN(C)C)nn1 (some centres not stated)
inactive: all assays above

C[C@H](C[C@@H]1CC[C@H]([C@@H](C)C(=O)N2CCN(CC3CCCO3)CC2)O1)n1cc(C#Cc2ccccc2)nn1 (some centres not stated)
inactive: all assays above
